ChEMBL document CHEMBL1122670, “Synthesis of previously inaccessible quinazolines and 1,4-benzodiazepines as potential anticonvulsants” (J Med Chem, 1984)
Several values for one entry are separate records, joined by “and”; a condition that tells them apart may be missing. Equal values may be shown once. Activity calls are given as the source filed them.

How the values were obtained:
[1] = system: GABA-A receptor; anion channel; test: Inhibition of binding to GABA-A central benzodiazepine receptor (Inactive); assay type: protein-complex assay, Mus musculus
[2] = system: Mus musculus; test: Evaluated for seizure threshold test at a dose 300 mg/kg &MMT is the maximal metrazole threshold to tonic flexion; I = Inactive; assay type: functional, organism-based; parameters: dose 300 mg/kg
How it was run: (§1)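 At 0.5 h (some at 1 or 4 h), 0.5% pentylenetetrazol in 0.9% NaCl with 0.001% heparin was infused into the tail vein at 6.31 μL/s. Time to 3 s persistent clonus (MST) or tonic flexion (MMT) was converted to mg/kg, reported as % change vs controls, Student's t test.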

[3] = system: Mus musculus; test: Evaluated for seizure threshold test at a dose 300 mg/kg &MST is the metrazole seizure threshold to persistent clonus; assay type: functional; how it was run: as §1
[4] = system: Mus musculus; test: Effective dose (ED50) was determined in sc Met (pentylenetetrazole) seizure threshold test; assay type: functional
How it was run: (§2)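 ADD Program screen in mice. Doses of 30, 100, 300 and 600 mg/kg were given, four animals per dose, with tests at 30 min and at 4 h. sc Met endpoint: no threshold seizure (single clonic spasm of 5 s) after an sc convulsant dose 99 of pentylenetetrazol. Rotorod assessed acute neurotoxicity. ED50/TD50 were estimated graphically; Litchfield-Wilcoxon 95% confidence limits were added for selected cases.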

[5] = Compound was determined in rotarod test and expressed as TD50; assay type: ADME, organism-based; details: mouse, in vivo
How it was run: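 ADD Program screen in mice. Doses of 30, 100, 300 and 600 mg/kg were given, four animals per dose, with tests at 30 min and at 4 h. sc Met endpoint: no threshold seizure (single clonic spasm of 5 s) after an sc convulsant dose 99 of pentylenetetrazol. Rotorod assessed acute neurotoxicity.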

[6] = organism: Mus musculus; test: Compound was determined in rotarod test and expressed as TD50; I = Inactive.; assay type: ADME, organism-based; details: in vivo; how it was run: as §2
[7] = system: Mus musculus; test: Evaluated for seizure threshold test at a dose 25 mg/kg &MMT is the maximal metrazole threshold to tonic flexion; I = Inactive.; assay type: functional, organism-based; parameters: dose 25 mg/kg
How it was run: (§3)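 0.5% pentylenetetrazol (with 0.9% NaCl and 0.001% heparin) was infused into a lateral tail vein at 6.31 μL/s. Time to 3 s of persistent clonus (MST) or hindlimb tonic flexion (MMT) was converted to mg/kg infused. Tested at 0.5 h (some at 4 h or 1 h). Results are % change from controls, by Student's t test.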

[8] = system: Mus musculus; test: Evaluated for seizure threshold test at a dose 25 mg/kg &MST is the metrazole seizure threshold to persistent clonus; I = Inactive.; assay type: functional, organism-based; parameters: dose 25 mg/kg; how it was run: as §3
[9] = system: Mus musculus; test: Effective dose (ED50) was determined in sc Met (pentylenetetrazole) seizure threshold test; I = Inactive.; assay type: functional, organism-based; how it was run: as §2
[10] = system: Mus musculus; test: Effective dose (ED50) was determined in sc Met (pentylenetetrazole) seizure threshold test; I = Inactive at all doses including 600 mg/kg; assay type: functional, organism-based; parameters: dose 600 mg/kg; how it was run: as §2
[11] = system: Mus musculus; test: Evaluated for seizure threshold test at a dose 600 mg/kg &MMT is the maximal metrazole threshold to tonic flexion.; assay type: functional; how it was run: as §3
[12] = system: Mus musculus; test: Evaluated for seizure threshold test at a dose 600 mg/kg &MST is the metrazole seizure threshold to persistent clonus; assay type: functional; how it was run: as §1
[13] = system: Mus musculus; test: Evaluated for seizure threshold test at a dose 300 mg/kg &MMT is the maximal metrazole threshold to tonic flexion.; assay type: functional; how it was run: as §3
[14] = system: Mus musculus; test: Evaluated for seizure threshold test at a dose 100 mg/kg & MMT is the maximal metrazole threshold to tonic flexion; I = inactive; assay type: functional, organism-based; parameters: dose 100 mg/kg; how it was run: as §1
[15] = Compound was evaluated for median lethal dose; assay type: ADME, organism-based; details: mouse, in vivo
[16] = system: Mus musculus; test: Evaluated for seizure threshold test at a dose 100 mg/kg & MST is the metrazole seizure threshold to persistent clonus; I = inactive; assay type: functional, organism-based; parameters: dose 100 mg/kg; how it was run: as §1
[17] = system: Mus musculus; test: Evaluated for seizure threshold test at a dose 300 mg/kg & MMT is the maximal metrazole threshold to tonic flexion; I - inactive; assay type: functional, organism-based; parameters: dose 300 mg/kg; how it was run: as §1
[18] = molecular target: GABA-A receptor; anion channel (Mus musculus) (UniProt Q8BHJ7+P26048+Q8QZW7+P50571+Q9R0Y8+P22723+A2AMW3+P62812+Q9JLF1+P26049+P22933+Q9D6F4+P63080+P27681+P16305); test: Inhibition of binding to GABA-A central benzodiazepine receptor (inactive); assay type: protein-complex assay
[19] = system: Mus musculus; test: Evaluated for seizure threshold test at a dose 300 mg/kg & MST is the metrazole seizure threshold to persistent clonus; assay type: functional; how it was run: as §1
[20] = molecular target: GABA-A receptor; anion channel; test: Binding affinity for umolar GABA-A central benzodiazepine receptor; assay type: protein-complex assay, Mus musculus
[21] = system: Mus musculus; test: Evaluated for seizure threshold test at a dose 100 mg/kg & MMT is the maximal metrazole threshold to tonic flexion.; assay type: functional; how it was run: as §1
[22] = system: Mus musculus; test: Evaluated for seizure threshold test at a dose 100 mg/kg & MST is the metrazole seizure threshold to persistent clonus; assay type: functional; details: 100 mg/kg; how it was run: as §1
[23] = system: Mus musculus; test: Evaluated for seizure threshold test at a dose 100 mg/kg & MMT is the maximal metrazole threshold to tonic flexion; I - inactive; assay type: functional, organism-based; parameters: dose 100 mg/kg; how it was run: as §3
[24] = system: Mus musculus; test: Evaluated for seizure threshold test at a dose 300 mg/kg &MST is the metrazole seizure threshold to persistent clonus; NA - Inactive.; assay type: functional, organism-based; parameters: dose 300 mg/kg; how it was run: as §3
[25] = system: Mus musculus; test: Evaluated for seizure threshold test at a dose 30 mg/kg &MST is the metrazole seizure threshold to persistent clonus; I = Inactive; assay type: functional, organism-based; parameters: dose 30 mg/kg; how it was run: as §3
[26] = system: Mus musculus; test: Evaluated for seizure threshold test at a dose 30 mg/kg &MMT is the maximal metrazole threshold to tonic flexion.; assay type: functional; how it was run: as §1
[27] = system: Mus musculus; test: Evaluated for seizure threshold test at a dose 1.0 mg/kg &MST is the metrazole seizure threshold to persistent clonus; assay type: functional; how it was run: as §1
[28] = system: Mus musculus; test: Evaluated for seizure threshold test at a dose 0.2 mg/kg &MMT is the maximal metrazole threshold to tonic flexion.; assay type: functional; how it was run: as §1
[29] = system: Mus musculus; test: Evaluated for seizure threshold test at a dose 0.2 mg/kg &MST is the metrazole seizure threshold to persistent clonus; assay type: functional; how it was run: as §1
[30] = system: Mus musculus; test: Evaluated for seizure threshold test at a dose 1.0 mg/kg &MMT is the maximal metrazole threshold to tonic flexion.; assay type: functional; how it was run: as §1

Structure (SMILES)	ED50 [4]	TD50 [5]	TD50 [6]	Change [7]	Change [8]	ED50 [9]	also measured
Cc1cc2c(C3CCCCC3)nc(O)nc2c(C#N)c1C	260 mg/kg	> 600 mg/kg	–	–	–	–	IC50 [1]: Not Active; Change [2]: inactive; Change [3]: 44%
Cc1cc2c(-c3ccccc3)ncnc2c(C#N)c1C	–	–	Not Active	Not significant	Not significant	inactive	–
Cc1cc2c(C)nc(O)nc2c(C#N)c1C	–	–	Not Active	Not significant	Not significant	inactive	–
Cc1cc2c(c(C#N)c1C)NC(=O)CN=C2C1CC1	–	600 mg/kg	–	–	–	–	IC50 [1]: Not Active; ED50 [10]: inactive; Change [2]: inactive; Change [3]: 300%
Cc1cc(C(=O)c2ccccc2Cl)c(N)c(C#N)c1C	–	–	Not Active	Not significant	Not significant	inactive	–
Cc1cc(C(=O)C2CC2)c(N)c(C#N)c1C	600 mg/kg	> 600 mg/kg	–	–	–	–	Change [11]: 37%; Change [12]: 23%
CC(=O)c1cc(C)c(C)c(C#N)c1N	300 mg/kg	> 600 mg/kg	–	–	–	–	Change [13]: 13%; Change [3]: 15%
Cc1cc2c(c(C#N)c1C)NC(=O)CN=C2c1ccccc1	370 mg/kg	> 1000 mg/kg	–	–	–	–	Change [14]: inactive; LD50 ([15]; read-out: LD): > 2 mg/kg; Change [16]: inactive; Change [17]: inactive; Change [18]: inactive; Change [19]: 44%
O=C1NC(=O)C(c2ccccc2)(c2ccccc2)N1 [PHENYTOIN]	–	–	–	–	–	–	Ki [20]: 155 µM
Cc1cc2c(-c3ccccc3F)nc(O)nc2c(C#N)c1C	–	–	Not Active	Not significant	Not significant	inactive	–
Cc1cc(C(=O)c2ccccc2)c(NC(=O)CBr)c(C#N)c1C	480 mg/kg	600 mg/kg	–	–	–	–	Change [21]: 49%; Change [22]: 70% and 37%; Change [23]: inactive
Cc1cc(C(=O)c2ccccc2)c(O)c(C#N)c1C	–	–	Not Active	Not significant	Not significant	inactive	–
Cc1cc2c(c(C#N)c1C)NC=NC2C1CC1 (stereo not drawn)	–	–	Not Active	Not significant	Not significant	inactive	–
Cc1cc2c(-c3ccccc3F)ncnc2c(C#N)c1C	–	–	Not Active	Not significant	Not significant	inactive	–
CC1N=CNc2c1cc(-c1ccccc1)c(-c1ccccc1)c2C#N (stereo not drawn)	–	–	Not Active	Not significant	Not significant	inactive	–
Cc1cc(C(=O)c2ccccc2)c(N)c(C#N)c1C	–	–	Not Active	Not significant	Not significant	inactive	–
Cc1cc2c(-c3ccccc3)nc(O)nc2c(C#N)c1C	–	–	Not Active	Not significant	Not significant	inactive	–
CC(=O)c1cc(-c2ccccc2)c(-c2ccccc2)c(C#N)c1N	260 mg/kg	> 600 mg/kg	–	–	–	–	Change [13]: 20%; Change [24]: inactive
Cc1cc2c(C)ncnc2c(C#N)c1C	–	45 mg/kg	–	–	–	–	LD50 [15]: 150 mg/kg; IC50 [1]: Not Active; ED50 [10]: inactive; Change [25]: inactive; Change [26]: -24%
CN1C(=O)CN=C(c2ccccc2)c2cc(Cl)ccc21 [DIAZEPAM]	0.17 mg/kg	7.3 mg/kg	–	–	–	–	Change [27]: 60%; Change [28]: 15%; Change [29]: 50%; Change [30]: 40%
